From ChEMBL document CHEMBL4387775, “Minimum structural requirements for inhibitors of the zinc finger protein TRAF6” (Bioorg Med Chem Lett, 2019)
Active and inactive are the calls of the source. The rule behind the calls is not given here.

Legend:
[1] = biological target: T1, TNF receptor-associated factor 6 (Homo sapiens) (UniProt Q9Y4K3); experiment: Inhibition of TRAF6 (unknown origin)-mediated NFkappaB activation expressed in human HeLaS3 cells harboring 3kappaB-tk-luc at 10 uM preincubated for 1 hr followed by Il1alpha-stimulation and measured after 3 hrs in presence of DTT by dual-luciferase reporter gene assay relative to control; format: cell-based
T1 sequence (whole entry): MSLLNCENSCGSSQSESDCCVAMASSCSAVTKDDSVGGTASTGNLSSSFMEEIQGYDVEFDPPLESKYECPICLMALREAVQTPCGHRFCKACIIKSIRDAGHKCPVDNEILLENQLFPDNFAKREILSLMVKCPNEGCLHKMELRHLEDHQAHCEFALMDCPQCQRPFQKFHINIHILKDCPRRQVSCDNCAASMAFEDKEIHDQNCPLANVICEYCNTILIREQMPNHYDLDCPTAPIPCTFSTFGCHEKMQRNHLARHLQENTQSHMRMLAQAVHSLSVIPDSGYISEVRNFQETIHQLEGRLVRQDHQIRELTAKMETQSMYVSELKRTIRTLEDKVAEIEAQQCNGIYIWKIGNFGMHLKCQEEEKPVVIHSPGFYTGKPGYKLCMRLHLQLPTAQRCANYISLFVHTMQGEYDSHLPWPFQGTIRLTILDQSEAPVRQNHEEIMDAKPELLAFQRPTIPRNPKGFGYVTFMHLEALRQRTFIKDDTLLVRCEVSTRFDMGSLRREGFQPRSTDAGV
In short: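 Cells co-transfected with 3κB-tk-luc and pRL-Luc (β-actin-driven renilla), cultured 1 day, then given compound (10 μM) plus DTT (30 μM) for 1 h before IL-1α (10 ng/mL) stimulation for 3 h. Dual-luciferase read-out: κB-firefly signal normalized to renilla, reported as relative NF-κB activity.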

[2] = Prodrug conversion in human HeLaS3 assessed as NpSH formation at 10 uM; format: ADME, cell-based; conditions: hela s3, 10 µM
[3] = tested on: HeLa S3; experiment: Cytotoxicity against human HeLaS3 cells assessed as reduction in cell viability at 10 uM measured after 8 hrs in presence of DTT by MTT assay relative to control; format: functional
In short: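 Cells treated with compound at 10 μM together with DTT (30 μM), incubated 8 h, then viability read by MTT assay; shown as activity relative to control.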

[4] = biological target: T1, TNF receptor-associated factor 6 (Homo sapiens); experiment: Inhibition of TRAF6 (unknown origin)-mediated NFkappaB activation expressed in human HeLaS3 cells harboring 3kappaB-tk-luc at 10 uM preincubated for 1 hr followed by Il1alpha-stimulation and measured after 3 hrs by dual-luciferase reporter gene assay relative to control; format: cell-based
In short: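 Cells co-transfected with 3κB-tk-luc (triple κB site driving firefly luciferase) and pRL-Luc (β-actin promoter driving renilla luciferase), cultured 1 day, given compound (10 μM) without DTT for 1 h, then stimulated with IL-1α (10 ng/mL) for 3 h. Lysates read by dual-luciferase assay; firefly signal normalized to renilla, expressed as relative NF-κB activity.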

| Structure (SMILES) | inhibition [1] | Drug metabolism [2] | Activity [3] | inhibition [4] [%] |
| --- | --- | --- | --- | --- |
| O=[N+]([O-])c1ccccc1SSCCNCc1cccc(CNCCSSc2ccccc2[N+](=O)[O-])c1 | inactive | Metabolite_Detected | – | – |
| CC(C)=CCC/C(C)=C/CC/C(C)=C/COC(=O)Nc1cc(CNCCS)nc(CNCCS)c1 | inactive | – | – | – |
| O=[N+]([O-])c1ccccc1S | inactive | – | 24% | – |
| CCCCCCCCCCCCOC(=O)Nc1cc(CNCCS)nc(CNCCS)c1 | inactive | – | – | – |
| CN(C)c1cc(CNCCSSc2ccccc2[N+](=O)[O-])nc(CNCCSSc2ccccc2[N+](=O)[O-])c1 | 89% | Metabolite_Detected | inactive | 80 |
| O=[N+]([O-])c1ccccc1SSCCNCc1cccc(CNCCSSc2ccccc2[N+](=O)[O-])n1 | 84% | Metabolite_Detected | – | 76 |
| O=C(CCCC[C@@H]1SC[C@@H]2NC(=O)N[C@@H]21)NCCCCCCOC(=O)Nc1cc(CNCCS)nc(CNCCS)c1 | 78% | – | – | – |
| CN(C)c1ccnc(CNCCS)c1 | inactive | – | – | – |
| O=[N+]([O-])c1ccccc1SSc1ccccc1[N+](=O)[O-] | – | Metabolite_Detected | – | – |
| SCCNCc1ccccn1 | inactive | – | – | – |
| Sc1ccccc1NCc1ccccn1 | inactive | – | – | – |
